Data: paper PMC6294321 (Molecular cell, 2018)
One block for each molecule: values may come before it. Where no end group is shown, it is not given here.

How the values were obtained:
[1] = biological target: T1, GST-tagged KLHDC2 (kelch repeat domain, WT) (Homo sapiens, UniProt Q9Y2U9); test: AlphaScreen competition assay, wild type KLHDC2; type: binding; details: USP1 vs SelK 8 aa peptide
T1 sequence (Q9Y2U9 1-362): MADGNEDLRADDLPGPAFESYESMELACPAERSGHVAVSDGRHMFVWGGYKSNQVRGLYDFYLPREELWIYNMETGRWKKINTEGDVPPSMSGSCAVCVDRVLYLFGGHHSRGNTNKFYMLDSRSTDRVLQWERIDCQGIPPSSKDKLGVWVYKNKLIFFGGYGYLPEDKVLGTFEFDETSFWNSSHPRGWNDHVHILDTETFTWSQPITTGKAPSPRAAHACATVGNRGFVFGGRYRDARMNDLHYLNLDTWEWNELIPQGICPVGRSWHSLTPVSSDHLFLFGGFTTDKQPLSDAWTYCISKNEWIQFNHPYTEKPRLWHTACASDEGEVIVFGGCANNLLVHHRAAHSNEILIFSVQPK
How it was run: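 Human KLHDC2 kelch domain (aa 1–362), GST-tagged, was expressed in baculovirus-infected Hi5 cells. It was purified by glutathione agarose, Q Sepharose and Superdex-200. The assay used 0.12 nM protein on anti-GST acceptor beads and 1.7 nM biotinylated 12 aa SelK peptide on streptavidin donor beads, 5 μg/ml beads. Buffer: HEPES pH 7.5, NaCl, TCEP, Tween-20, BSA. Competitor peptides ran 2 nM–3 mM, in triplicate; IC50 by non-linear fitting.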

[2] = biological target: GST-KLHDC2 (kelch repeat domain, amino acid 1-362) (human) (UniProt Q9Y2U9); test: AlphaScreen or HTRF
[3] = biological target: GST-KLHDC2 R241K (kelch repeat domain) (human) (UniProt Q9Y2U9); test: AlphaScreen or HTRF
[4] = biological target: T2, GST-KLHDC2 (kelch repeat domain, amino acid 1-362) (human, UniProt Q9Y2U9 1-362); test: BLI
T2 sequence (looked up): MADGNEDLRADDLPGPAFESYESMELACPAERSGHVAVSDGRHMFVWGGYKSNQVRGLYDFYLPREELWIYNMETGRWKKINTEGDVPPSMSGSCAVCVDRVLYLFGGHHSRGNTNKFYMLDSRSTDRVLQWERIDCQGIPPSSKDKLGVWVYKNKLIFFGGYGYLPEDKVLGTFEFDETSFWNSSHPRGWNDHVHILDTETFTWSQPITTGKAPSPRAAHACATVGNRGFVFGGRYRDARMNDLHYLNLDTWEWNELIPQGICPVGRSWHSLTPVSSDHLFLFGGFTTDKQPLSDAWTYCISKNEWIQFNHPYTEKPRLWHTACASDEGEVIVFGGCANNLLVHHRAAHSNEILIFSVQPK

[5] = biological target: T2, GST-KLHDC2 (kelch repeat domain, amino …); test: AlphaScreen or HTRF
[6] = biological target: T3, GST-KLHDC2 R241K (kelch repeat domain) (human, UniProt Q9Y2U9 1-362, R241K); test: AlphaScreen or HTRF
T3 sequence (looked up): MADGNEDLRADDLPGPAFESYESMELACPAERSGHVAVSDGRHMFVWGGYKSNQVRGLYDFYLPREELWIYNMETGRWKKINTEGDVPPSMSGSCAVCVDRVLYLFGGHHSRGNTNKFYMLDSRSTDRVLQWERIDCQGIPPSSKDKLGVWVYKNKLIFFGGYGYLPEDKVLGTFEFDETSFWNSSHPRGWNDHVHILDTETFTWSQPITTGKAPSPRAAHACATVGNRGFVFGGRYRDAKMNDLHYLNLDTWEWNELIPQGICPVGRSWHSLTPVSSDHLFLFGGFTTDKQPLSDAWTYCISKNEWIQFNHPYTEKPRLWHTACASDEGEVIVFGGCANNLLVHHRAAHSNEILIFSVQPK

Molecule: EAIGLLGG-OH [USP1-NTD degron peptide]
fold lower potency/affinity vs SelK [1]: about 7 fold

Molecule: 8 aa USP1-NTD C-end degron peptide
IC50 [2]: 69.5 nM
IC50 [3]: 62.6 µM

B2: 12 aa SelK degron peptide (label-free) (peptide, UniProt Q9Y6D0 80-91, looked up)
peptide: LRGPSPPPMAGG
IC50 [5]: ~3 nM

B4: 8 aa SelK degron peptide, C-terminally amidated (peptide, UniProt Q9Y6D0 84-91, looked up)
peptide: SPPPMAGG-NH2
fold decrease in affinity against the unmodified 8 aa peptide [5]: ~1000 fold

B5: 8 aa SelK C-end degron peptide (label-free, wild type) (peptide, UniProt Q9Y6D0 84-91, looked up)
peptide: SPPPMAGG
IC50 [6]: 5.9 µM

Results, then the molecule that gave them:

Kd [2]: 360 µM
Molecule: diglycine (2 aa SelK degron peptide, label-free)

Kd [4]: ~4 nM
B1: biotinylated 12 aa SelK degron peptide (peptide, UniProt Q9Y6D0 80-91, looked up)
peptide: LRGPSPPPMAGG
modifications: also: biotin, position not given here

binding result [5]: binds
B3: 6 aa SelK degron peptide (label-free) (peptide, UniProt Q9Y6D0 86-91, looked up)
peptide: PPMAGG
